Source: ChEMBL document CHEMBL1155231, “Fluoro-pegylated chalcones as positron emission tomography probes for in vivo imaging of beta-amyloid plaques in Alzheimer's disease” (J Med Chem, 2009)
Activity calls are given as the source filed them. The rule behind the calls is not given here.

Key:
[1] = Displacement of [125I]DMIC from amyloid beta (1 to 42) peptide
Method in brief: (§1)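 Aβ(1-42) aggregated at 0.25 mg/mL in 10 mM sodium phosphate, 1 mM EDTA, pH 7.4, 37 °C for 42 h with gentle constant shaking. Competition against [125I]DMIC. Bound and free separated by GF/B filtration, filter radioactivity read by γ counter. IC50 from displacement curves of three independent experiments, Ki by Cheng-Prusoff.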

[2] = test system: Blood; test: Biodistribution in normal ddY mouse blood at 3.7 MBq, iv after 30 mins; format: ADME, organism-based; details: in vivo, 0.5 h
Method in brief: (§2)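 Tracer (3.7 MBq) in 100 μL saline with 10% EtOH and 1 mg/mL ascorbic acid, injected into tail vein of 5-week-old ddY mice (22-25 g). Groups of five killed at each time; organs removed, weighed, radioactivity γ-counted and expressed as % injected dose per gram, mean ± SD of 4-5 mice.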

[3] = test system: Blood; test: Biodistribution in normal ddY mouse blood at 3.7 MBq, iv after 10 mins; format: ADME, organism-based; details: in vivo; method in brief: as §2
[4] = test system: Brain; test: Biodistribution in normal ddY mouse brain at 3.7 MBq, iv after 30 mins; format: ADME, organism-based; details: in vivo, 0.5 h; method in brief: as §2
[5] = test system: Blood; test: Biodistribution in normal ddY mouse blood at 3.7 MBq, iv after 60 mins; format: ADME, organism-based; details: in vivo, 1 h; method in brief: as §2
[6] = test system: Brain; test: Biodistribution in normal ddY mouse brain at 3.7 MBq, iv after 60 mins; format: ADME, organism-based; details: in vivo, 1 h; method in brief: as §2
[7] = test system: Blood; test: Biodistribution in normal ddY mouse blood at 3.7 MBq, iv after 2 mins; format: ADME, organism-based; details: in vivo; method in brief: as §2
[8] = test system: Brain; test: Biodistribution in normal ddY mouse brain at 3.7 MBq, iv after 10 mins; format: ADME, organism-based; details: in vivo; method in brief: as §2
[9] = test system: Brain; test: Biodistribution in normal ddY mouse brain at 3.7 MBq, iv after 2 mins; format: ADME, organism-based; details: in vivo; method in brief: as §2
[10] = test system: Bone; test: Biodistribution in normal ddY mouse bone at 3.7 MBq, iv after 10 mins; format: ADME, organism-based, Bone element; details: in vivo; method in brief: as §2
[11] = test system: Bone; test: Biodistribution in normal ddY mouse bone at 3.7 MBq, iv after 30 mins; format: ADME, organism-based, Bone element; details: in vivo, 0.5 h; method in brief: as §2
[12] = test system: Bone; test: Biodistribution in normal ddY mouse bone at 3.7 MBq, iv after 60 mins; format: ADME, organism-based, Bone element; details: in vivo, 1 h; method in brief: as §2
[13] = test system: Bone; test: Biodistribution in normal ddY mouse bone at 3.7 MBq, iv after 2 mins; format: ADME, organism-based, Bone element; details: in vivo; method in brief: as §2
[14] = molecular target: Amyloid-beta precursor protein (Homo sapiens) (UniProt P05067); test: Binding affinity to beta amyloid plaques in human Alzheimer's disease patient brain at 54 uCi/200 uL by autoradiography; details: tested as the 18F-labelled form
[15] = test system: Amyloid-beta precursor protein (Homo sapiens), P05067 [K670N,M671L]; test: Binding affinity to human recombinant APP695 K670N and M671L Swedish double mutant plaques expressed in Tg2576 mouse brain at 100 uM after 10 mins by amyloid beta-protein immunohistostaining
Method in brief: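 Female Tg2576 and age-matched wild-type mice, 20 months old; brains frozen on dry ice, cut into 10 μm serial sections. Slides incubated 10 min with 100 μM compound in 50% EtOH, washed twice 3 min in 50% EtOH, fluorescence read with excitation 450-490 nm and 520 nm long-pass. Adjacent sections immunostained for Aβ with DAB.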

[16] = Binding affinity to amyloid beta (1 to 42) peptide; method in brief: as §1

CNc1ccc(/C=C/C(=O)c2ccc(OCCF)cc2)cc1
Ki [1]: 0.197 µM

CNc1ccc(/C=C/C(=O)c2ccc(F)cc2)cc1
Ki [1]: 0.234 µM

CN([11CH3])c1ccc(/C=C/C(=O)c2ccc(F)cc2)cc1
Drug uptake [2]: 0.39 % ID/g
Drug uptake [3]: 1.6 % ID/g
Drug uptake [4]: 1.04 % ID/g
Drug uptake [5]: 1.4 % ID/g
Drug uptake [6]: 1.04 % ID/g
Drug uptake [7]: 2.61 % ID/g
Drug uptake [8]: 1.53 % ID/g
Drug uptake [9]: 3.68 % ID/g

CN(C)c1ccc(-c2cn3cc(I)ccc3n2)cc1
Ki [1]: 0.028 µM

CN(C)c1ccc(/C=C/C(=O)c2ccc(OCCOCCOCC[18F])cc2)cc1
Drug uptake [2]: 2.35 % ID/g
Drug uptake [3]: 1.94 % ID/g
Drug uptake [4]: 1.08 % ID/g
Drug uptake [10]: 1.76 % ID/g
Drug uptake [5]: 1.87 % ID/g
Drug uptake [6]: 1.07 % ID/g
Drug uptake [7]: 2.09 % ID/g
Drug uptake [11]: 2.98 % ID/g
Drug uptake [8]: 1.52 % ID/g
Drug uptake [12]: 3.58 % ID/g
Drug uptake [9]: 3.48 % ID/g
Drug uptake [13]: 1.8 % ID/g

CNc1ccc(/C=C/C(=O)c2ccc(OCCOCCF)cc2)cc1
Ki [1]: 0.216 µM

Nc1ccc(/C=C/C(=O)c2ccc(OCCF)cc2)cc1
Ki [1]: 0.679 µM

CN([11CH3])c1ccc(/C=C/C(=O)c2ccc(OCCF)cc2)cc1
Drug uptake [2]: 2.12 % ID/g
Drug uptake [3]: 2.73 % ID/g
Drug uptake [4]: 2.57 % ID/g
Drug uptake [5]: 2.22 % ID/g
Drug uptake [6]: 2.26 % ID/g
Drug uptake [7]: 3.65 % ID/g
Drug uptake [8]: 3.24 % ID/g
Drug uptake [9]: 6.01 % ID/g

CN([11CH3])c1ccc(/C=C/C(=O)c2ccc(OCCOCCOCCF)cc2)cc1
Drug uptake [2]: 1.01 % ID/g
Drug uptake [3]: 1.52 % ID/g
Drug uptake [4]: 0.64 % ID/g
Drug uptake [5]: 0.68 % ID/g
Drug uptake [6]: 0.35 % ID/g
Drug uptake [7]: 2.44 % ID/g
Drug uptake [8]: 1.38 % ID/g
Drug uptake [9]: 4.31 % ID/g

Nc1ccc(/C=C/C(=O)c2ccc(OCCOCCF)cc2)cc1
Ki [1]: 1.05 µM

CN(C)c1ccc(/C=C/C(=O)c2ccc(OCCOCCOCCF)cc2)cc1
Activity [14]: Active
Activity [15]: Active
Ki [1]: 0.0389 µM

CN(C)c1ccc(/C=C/C(=O)c2ccc(OCCOCCF)cc2)cc1
Ki [1]: 0.02 µM

CNc1ccc(/C=C/C(=O)c2ccc(OCCOCCOCCF)cc2)cc1
Ki [1]: 0.471 µM

Nc1ccc(/C=C/C(=O)c2ccc(OCCOCCOCCF)cc2)cc1
Ki [1]: 0.79 µM

CNc1ccc(/C=C/c2ccc(OCCOCCOCC[18F])cc2)cc1 [FLORBETABEN F18]
Ki [16]: 0.0067 µM

CN(C)c1ccc(/C=C/C(=O)c2ccc(F)cc2)cc1
Ki [1]: 0.0498 µM

CN(C)c1ccc(/C=C/C(=O)c2ccc(OCCF)cc2)cc1
Ki [1]: 0.0457 µM

Nc1ccc(/C=C/C(=O)c2ccc(F)cc2)cc1
Ki [1]: 0.663 µM

CN([11CH3])c1ccc(/C=C/C(=O)c2ccc(OCCOCCF)cc2)cc1
Drug uptake [2]: 2.54 % ID/g
Drug uptake [3]: 2.28 % ID/g
Drug uptake [4]: 1.14 % ID/g
Drug uptake [5]: 1.44 % ID/g
Drug uptake [6]: 1 % ID/g
Drug uptake [7]: 3.48 % ID/g
Drug uptake [8]: 2.23 % ID/g
Drug uptake [9]: 4.73 % ID/g

CN(C)c1ccc(/C=C/C(=O)c2ccc(I)cc2)cc1
Ki [1]: 0.0131 µM
